RGS4 pot – potentiators or activators of RGS4 | HEK293 M3R/inducible RGS4, carbachol calcium flux Fluo4; hits give low values | B-score at 10 µM | actives 0.92% (n = 310,000);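 active = B-score of the integrated calcium signal more than 4 SD below the library mean, with starting fluorescence not abnormally high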;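 also: negative B-score means reduced calcium response which marks RGS4 activation or potentiation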
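Detection: kinetic calcium fluorescence imaging with Fluo4-AM dye, 2 µM / Material: HEK293 cells with stable M3R and inducible RGS4 / Schedule: recording 10 s baseline at 1 Hz, 100 s post-agonist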
MrgX1 agonist – activates human MrgX1 receptor signaling; Q96LB2; MrgX1-HEK293 cells, Fluo-4 calcium fluorescence, agonist mode; hits give high values; B-score at 10 µM; actives 0.44% (n = 310,000); AID 588627;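 active = calcium response B-score plate-corrected fluorescence ratio at least 3 library SD, with starting fluorescence B-score inside 5 SD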
Target sequence (Q96LB2 whole entry, looked up): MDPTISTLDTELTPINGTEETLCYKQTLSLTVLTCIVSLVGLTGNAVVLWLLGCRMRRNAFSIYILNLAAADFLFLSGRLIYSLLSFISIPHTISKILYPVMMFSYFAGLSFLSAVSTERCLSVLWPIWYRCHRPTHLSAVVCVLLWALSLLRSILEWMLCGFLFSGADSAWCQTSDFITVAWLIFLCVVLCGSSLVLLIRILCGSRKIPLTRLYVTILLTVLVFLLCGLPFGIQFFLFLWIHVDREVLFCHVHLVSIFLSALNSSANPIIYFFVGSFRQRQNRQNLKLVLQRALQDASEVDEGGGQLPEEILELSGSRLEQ
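Material: MrgX1-expressing HEK293 cells; input: 15,000 cells per well; doses: test compound given as first of three sequential additions; schedule: overnight plating before 1 h dye loading; technique: Fluo-4 NW calcium-flux fluorescence, kinetic read; evaluation: baseline-normalised fluorescence change ratio, B-scored; control set: plate-wise positive and negative controls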
MrgX1 antagonist – blocks BAM8-22 activation of human MrgX1 receptor; Q96LB2; MRGX1-HEK293 calcium flux, Fluo-4, BAM8-22 antagonism; hits give low values; B-score at 10 µM; actives 1.3% (n = 310,000);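 active = calcium-response B-score plate-corrected more than 3 library SD below zero, starting fluorescence within 5 deviations, no agonist response on first addition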;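 also: peak minus trough fluorescence over baseline after final BAM8-22 challenge near maximal dose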
MrgX1 allo act – allosterically activates human MrgX1 receptor signaling. MrgX1-HEK293, Fluo-4 calcium flux, FDSS; hits give high values. actives 0.63% (n = 310,000). B-score at 10 µM. Q96LB2;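 active = plate-corrected calcium response at least 3 library SD above typical, normal starting fluorescence, not activating the receptor alone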;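 also: compound read alongside a low EC10 to EC30 dose of BAM8-22 agonist; peak minus trough fluorescence over baseline measured at the second addition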
RGS4 block – human RGS4 inhibition; P49798; HEK293 M3R/RGS4 inducible, Fluo-4 calcium flux; hits give high values; triggered by carbachol at its EC20; B-score at 10 µM; actives 0.45% (n = 310,000); AID 463165;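 active = B-score, a plate-corrected calcium signal, over three deviations above library mean, with baseline fluorescence within five deviations of library mean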;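 also: RGS4 expression induced by doxycycline in cells with stable M3 receptor; B-score is computed from the integrated fluorescence ratio over baseline after carbachol; higher B-score means a larger calcium signal and so more RGS4 inhibition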
Target sequence (P49798 whole entry, looked up): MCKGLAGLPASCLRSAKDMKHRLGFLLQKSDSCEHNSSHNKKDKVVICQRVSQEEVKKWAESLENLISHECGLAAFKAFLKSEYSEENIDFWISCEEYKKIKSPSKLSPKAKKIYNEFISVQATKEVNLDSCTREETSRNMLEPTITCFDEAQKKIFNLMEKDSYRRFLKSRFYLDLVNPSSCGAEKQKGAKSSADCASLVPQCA
MrgX1 ag confirm – confirmation of human MrgX1 receptor agonists; actives 78% (n = 600); activation, % at 10 µM; MrgX1-HEK293, Fluo-4 calcium fluorescence, FDSS; AID 602412; shares compounds with MrgX1 agonist;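 active = calcium signal rise, corrected for plate position, at least 3 library SD high, with starting brightness within 5 such deviations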
HEK293 Ca flux – activity in parental HEK293 cells lacking MrgX1; shares compounds with MrgX1 antagonist; actives 2% (n = 4,000); fluorescence ratio F(max-min)/F0 at 10 µM; Fluo-4 calcium fluorescence, FDSS;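 active = duplicate-averaged calcium fluorescence ratio at least three times the standard deviation of buffer wells, a nonspecific response in parental cells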
HEK293 Ca counter – MrgX1 allosteric activator counter-screen hit in parental HEK293 cells. AID 624114. fluorescence ratio F(max-min)/F0 at 10 µM. parental HEK293 calcium flux, Fluo-4 fluorescence ratio; hits give high values. shares compounds with MrgX1 antagonist. actives 0.4% (n = 4,000);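 active = calcium fluorescence ratio, averaged over duplicates, at least 3 SD of the buffer-well ratio, meaning a nonspecific response in receptor-free cells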;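 also: untransfected parental HEK293 lacking MrgX1 used as counterscreen for MrgX1 allosteric activators; fluorescence change taken during the second addition on a kinetic imager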
HEK293 Ca cntr2 – activity in parental HEK293 cells lacking MrgX1 receptor; fluorescence ratio F(max-min)/F0 at 10 µM; Fluo-4 calcium fluorescence (FDSS); hits give high values; AID 624115; actives 8.7% (n = 4,000); shares compounds with MrgX1 antagonist;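 active = calcium fluorescence ratio at least three times the spread of buffer wells, meaning a non-specific response in parental cells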
* marks the source's active call; other numbers are inactive results; i = inactive; . = not tested or not shown. A selection: hits, their analogues and other compounds. The true share with any hit is near 3.5%.

SMILES | RGS4 pot | MrgX1 agonist | MrgX1 antagonist | MrgX1 allo act | RGS4 block | MrgX1 ag confirm | HEK293 Ca flux | HEK293 Ca counter | HEK293 Ca cntr2
Cc1ccc(C(=O)NNC(=S)NC(=O)COc2ccccc2)cc1 | i | 109* | i | i | i | 617.5%* | i | i | 116*
C[N+](C)(C)CCOC(N)=O | . | 118* | i | i | . | 546.8%* | i | i | 112*
O=C(Nc1nnc(-c2ccccc2Cl)o1)c1nc2ccccc2s1 | i | 103* | i | i | i | 432.5%* | i | i | 84*
CC1(c2ccc(OC(F)F)cc2)NC(=O)N(CC(=O)c2ccc3c(c2)OCO3)C1=O (stereo not given) | i | 35* | i | i | i | 175.6%* | i | i | 54.6*
CC(C)n1c(-c2ccc(N(C)C)cc2)nc2ccccc21 | . | 30.5* | i | i | . | 162.2%* | i | i | i
C=CCSc1nc2c(c(C3CC=CCC3)c1C#N)CCC2 (stereo not given) | i | i | i | i | i | . | . | . | .
Cc1ccc(CSC2=NCCN2C(=O)c2ccc(S(=O)(=O)N(C)C)cc2)cc1 | i | i | i | i | i | . | . | . | .
Cc1ccc(CC(=O)Nc2ccccc2N2CCOCC2)cc1C | . | 35.4* | i | i | . | 94.4%* | i | i | i
Cc1onc(-c2ccccc2)c1C(=O)NCc1ccc2c(c1)OCO2 | i | i | i | i | i | . | . | . | .
CN1c2ccccc2C(O)=C(C(=O)Nc2ccccc2)S1(=O)=O | i | 40.7* | i | i | i | i | i | i | i
COc1ccccc1N1CCN(C2CCC(C)CC2)CC1 (stereo not given) | i | i | i | i | i | . | . | . | .
Cc1cc(N2CCOCC2)nc(N)n1 | i | 73.4* | i | i | i | 275.4%* | i | i | 78.4*
c1ccc(CNc2ccccn2)cc1 | i | i | i | i | i | . | . | . | .
Cc1ccc(N)c(C(O)(C(F)(F)F)C(F)(F)F)c1 | i | i | i | i | i | . | . | . | .
O=C(NNC(=O)c1cccc(S(=O)(=O)N2CCN(c3ccccc3)CC2)c1)c1ccc(Cl)cc1 | i | i | i | i | i | . | . | . | .
COc1cc(/C=C(\C#N)C(=O)c2c[nH]c3ccccc23)cc(OC)c1O | i | 70.4* | i | i | i | 461.4%* | i | i | 105*
CC(C(=O)c1ccc(-c2ccccc2)cc1)[n+]1ccccc1 (stereo not given) | i | i | i | i | i | . | . | . | .
CC(=O)c1ccc(C(=O)N2CCc3c([nH]c4ccccc34)C2c2cccc(C)n2)s1 (stereo not given) | i | i | i | i | i | . | . | . | .
O=C(c1cc(COc2ccc(F)cc2Cl)on1)N1CCCCC1c1cccnc1 (stereo not given) | i | i | i | i | i | . | . | . | .
CCN(CC)CCCOc1ccc(Cl)c(Cl)c1 | i | 107* | i | i | i | i | i | i | i
O=c1[nH][nH]c(-c2ccccc2)c1C=Nc1ccc(OC(F)(F)F)cc1 | i | 33.3* | i | i | i | 183.9%* | i | i | i
NC(=Nc1ccc(Br)cc1)c1ccccc1 | i | 78* | i | i | i | 288.9%* | i | i | 47.8*
Fc1ccc(-c2cc(C(F)(F)C(F)F)[nH]n2)cc1 | i | 40.9* | i | i | i | 212.3%* | i | i | 47.6*
COc1cccc(Nc2nc3ccccc3n3nnnc23)c1 | i | 31.5* | i | i | i | 124.8%* | i | i | i
CCCCNC(=O)CCn1c(=O)c2ccccc2n(Cc2ccc(Cl)cc2)c1=O | i | i | i | i | i | . | . | . | .

Screens from PubChem BioAssay.
